Reference: ChEMBL document CHEMBL1149289, “Synthesis and antibacterial activity of new poly-S-lysine-porphyrin conjugates” (J Med Chem, 2004)

Experiments:
Staphylococcus aureus [1] = experiment: Logarithmic survival of Staphylococcus aureus ATCC 25923 at 10 uM after 10 mins and irradiated with white light at the fluence rate of 50 mW/cm2 for 30 mins relative to control; assay type: functional; details: ATCC 25923, light or radiation study
Procedure, shortened: (§1)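 Strains grown aerobically at 37 °C on brain heart agar; stationary-phase cells washed twice in PBS and adjusted to OD650 ca. 0.7 (10^8 to 10^9 cells/mL). Cells incubated with photosensitizer at various concentrations for 10 min in the dark at room temperature, then irradiated with white light at 50 mW/cm² for 30 min. Survivors counted as cfu on BHA after 16–20 h at 37 °C, expressed relative to no-photosensitizer controls. Dark controls were run without irradiation.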

Staphylococcus aureus [2] = experiment: Logarithmic survival of Staphylococcus aureus ATCC 25923 at 1 uM after 10 mins and irradiated with white light at the fluence rate of 50 mW/cm2 for 30 mins relative to control; assay type: functional; details: ATCC 25923, light or radiation study; procedure, shortened: as §1
[3] = Photostability after irradiation with white light at the fluence rate of 50 mW/cm2 for 10 mins; assay type: ADME; details: read-out: Stability
Escherichia coli [4] = experiment: Logarithmic survival of Escherichia coli O4 at 0.1 uM after 10 mins and irradiated with white light at the fluence rate of 50 mW/cm2 for 30 mins relative to control; assay type: functional; details: O4, light or radiation study; procedure, shortened: as §1
Staphylococcus aureus [5] = experiment: Drug uptake per mg of protein in methicillin-resistant Staphylococcus aureus 110 at 5 uM after 10 mins; assay type: ADME, organism-based; details: in vivo
Procedure, shortened: (§2)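 Bacterial suspensions (10^8 to 10^9 cells/mL in PBS) were incubated with porphyrin for 10 min in the dark at room temperature, then centrifuged. The pellet was digested in 2% aqueous SDS. Porphyrin was quantified by spectrofluorimetry and cell protein by modified Lowry assay (BSA standard). Uptake is given as nmol per mg cell protein.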

Staphylococcus aureus [6] = experiment: Logarithmic survival of Staphylococcus aureus ATCC 25923 at 0.1 uM after 10 mins and irradiated with white light at the fluence rate of 50 mW/cm2 for 1 min relative to control; assay type: functional; details: ATCC 25923, light or radiation study
Procedure, shortened: (§3)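 S. aureus ATCC 25923 or MRSA 110 (PBS-washed, 10^8 to 10^9 cells/mL) were incubated with 0.1 μM photosensitizer for 10 min in the dark at room temperature. They were then irradiated with white light at 50 mW/cm² for varying times up to 30 min. Survival was read as cfu on BHA and divided by cfu of controls without photosensitizer.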

Staphylococcus aureus [7] = experiment: Logarithmic survival of methicillin-resistant Staphylococcus aureus 110 at 1 uM after 10 mins and irradiated with white light at the fluence rate of 50 mW/cm2 for 30 mins relative to control; assay type: functional; details: light or radiation study
Procedure, shortened: (§4)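 MRSA 110 grown aerobically at 37 °C on BHA. Stationary-phase cells were taken into BHI, washed twice in PBS and diluted to OD650 ~0.7 (10^8 to 10^9 cells/mL). Suspensions were held with photosensitizer for 10 min in the dark at room temperature, then given white light for 30 min. Cells were serially diluted, plated on BHA and counted after 16–20 h at 37 °C. Survival = cfu ÷ cfu of photosensitizer-free controls.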

Staphylococcus aureus [8] = experiment: Drug uptake per mg of protein in Staphylococcus aureus ATCC 25923 at 0.5 uM after 10 mins; assay type: ADME, organism-based; details: in vivo; procedure, shortened: as §2
Staphylococcus aureus [9] = experiment: Drug uptake per mg of protein in methicillin-resistant Staphylococcus aureus 110 at 1 uM after 10 mins; assay type: ADME, organism-based; details: in vivo; procedure, shortened: as §2
[10] = Photostability after irradiation with white light at the fluence rate of 50 mW/cm2 for 3 mins; assay type: ADME; details: read-out: Stability
Escherichia coli [11] = experiment: Drug uptake per mg of protein in Escherichia coli O4 at 0.5 uM after 10 mins; assay type: ADME, organism-based; details: in vivo; procedure, shortened: as §2
Staphylococcus aureus [12] = experiment: Antibacterial activity against Staphylococcus aureus ATCC 25923 measured as 4 log decrease in survival; assay type: functional; procedure, shortened: as §1
Staphylococcus aureus [13] = experiment: Logarithmic survival of Staphylococcus aureus ATCC 25923 at 0.1 uM after 10 mins and irradiated with white light at the fluence rate of 50 mW/cm2 for 15 mins relative to control; assay type: functional; details: ATCC 25923, light or radiation study; procedure, shortened: as §3
Escherichia coli [14] = experiment: Logarithmic survival of Escherichia coli O4 at 2.5 uM after 10 mins and irradiated with white light at the fluence rate of 50 mW/cm2 for 30 mins relative to control; assay type: functional; details: O4, light or radiation study; procedure, shortened: as §1
Escherichia coli [15] = experiment: Logarithmic survival of Escherichia coli O4 at 0.5 uM after 10 mins and irradiated with white light at the fluence rate of 50 mW/cm2 for 30 mins relative to control; assay type: functional; details: O4, light or radiation study; procedure, shortened: as §1
Escherichia coli [16] = experiment: Drug uptake per mg of protein in Escherichia coli O4 at 2.5 uM after 10 mins; assay type: ADME, organism-based; details: in vivo; procedure, shortened: as §2
Staphylococcus aureus [17] = experiment: Logarithmic survival of Staphylococcus aureus ATCC 25923 at 0.1 uM after 10 mins and irradiated with white light at the fluence rate of 50 mW/cm2 for 5 mins relative to control; assay type: functional; details: ATCC 25923, light or radiation study; procedure, shortened: as §3
Staphylococcus aureus [18] = experiment: Logarithmic survival of Staphylococcus aureus ATCC 25923 at 0.1 uM after 10 mins and irradiated with white light at the fluence rate of 50 mW/cm2 for 20 mins relative to control; assay type: functional; details: ATCC 25923, light or radiation study; procedure, shortened: as §3
Staphylococcus aureus [19] = experiment: Logarithmic survival of methicillin-resistant Staphylococcus aureus 110 at 5 uM after 10 mins and irradiated with white light at the fluence rate of 50 mW/cm2 for 30 mins relative to control; assay type: functional; details: light or radiation study; procedure, shortened: as §4
Staphylococcus aureus [20] = experiment: Drug uptake per mg of protein in Staphylococcus aureus ATCC 25923 at 2.5 uM after 10 mins; assay type: ADME, organism-based; details: in vivo; procedure, shortened: as §2
Escherichia coli [21] = experiment: Logarithmic survival of Escherichia coli O4 at 0.25 uM after 10 mins and irradiated with white light at the fluence rate of 50 mW/cm2 for 30 mins relative to control; assay type: functional; details: O4, light or radiation study; procedure, shortened: as §1
Staphylococcus aureus [22] = experiment: Logarithmic survival of Staphylococcus aureus ATCC 25923 at 0.1 uM after 10 mins and irradiated with white light at the fluence rate of 50 mW/cm2 for 2.5 mins relative to control; assay type: functional; details: ATCC 25923, light or radiation study; procedure, shortened: as §3
Staphylococcus aureus [23] = experiment: Logarithmic survival of methicillin-resistant Staphylococcus aureus 110 at 0.1 uM after 10 mins and irradiated with white light at the fluence rate of 50 mW/cm2 for 15 mins relative to control; assay type: functional; details: light or radiation study; procedure, shortened: as §3
Staphylococcus aureus [24] = experiment: Logarithmic survival of methicillin-resistant Staphylococcus aureus 110 at 0.1 uM after 10 mins and irradiated with white light at the fluence rate of 50 mW/cm2 for 30 mins relative to control; assay type: functional; details: light or radiation study; procedure, shortened: as §3
Staphylococcus aureus [25] = experiment: Drug uptake per mg of protein in Staphylococcus aureus ATCC 25923 at 1 uM after 10 mins; assay type: ADME, organism-based; details: in vivo; procedure, shortened: as §2
Staphylococcus aureus [26] = experiment: Logarithmic survival of methicillin-resistant Staphylococcus aureus 110 at 0.1 uM after 10 mins and irradiated with white light at the fluence rate of 50 mW/cm2 for 1 min relative to control; assay type: functional; details: light or radiation study; procedure, shortened: as §3
Escherichia coli [27] = experiment: Drug uptake per mg of protein in Escherichia coli O4 at 1 uM after 10 mins; assay type: ADME, organism-based; details: in vivo; procedure, shortened: as §2
Staphylococcus aureus [28] = experiment: Logarithmic survival of Staphylococcus aureus ATCC 25923 at 0.1 uM after 10 mins and irradiated with white light at the fluence rate of 50 mW/cm2 for 30 mins relative to control; assay type: functional; details: ATCC 25923, light or radiation study; procedure, shortened: as §3
Staphylococcus aureus [29] = experiment: Drug uptake per mg of protein in methicillin-resistant Staphylococcus aureus 110 at 10 uM after 10 mins; assay type: ADME, organism-based; details: in vivo; procedure, shortened: as §2
Staphylococcus aureus [30] = experiment: Antibacterial activity against methicillin-resistant Staphylococcus aureus 110 measured as 4 log decrease in survival; assay type: functional; procedure, shortened: as §1
Staphylococcus aureus [31] = experiment: Logarithmic survival of Staphylococcus aureus ATCC 25923 at 2.5 uM after 10 mins and irradiated with white light at the fluence rate of 50 mW/cm2 for 30 mins relative to control; assay type: functional; details: ATCC 25923, light or radiation study; procedure, shortened: as §1
Staphylococcus aureus [32] = experiment: Drug uptake per mg of protein in methicillin-resistant Staphylococcus aureus 110 at 0.5 uM after 10 mins; assay type: ADME, organism-based; details: in vivo; procedure, shortened: as §2

Structure (SMILES)	survival at 10 µM (Staphylococcus aureus [1]) [%]	survival at 1 µM (Staphylococcus aureus [2]) [%]	remaining at 10 min [3] [%]	survival at 0.1 µM (Escherichia coli [4])	Drug uptake (Staphylococcus aureus [5]) [nmol/mg]	survival at 0.1 µM (Staphylococcus aureus [6])	survival at 1 µM (Staphylococcus aureus [7])	Drug uptake (Staphylococcus aureus [8]) [nmol/mg]	Drug uptake (Staphylococcus aureus [9]) [nmol/mg]	remaining at 0.05 h [10] [%]	Drug uptake (Escherichia coli [11]) [nmol/mg]	Activity (Staphylococcus aureus [12]) [µM]	survival at 0.1 µM (Staphylococcus aureus [13])	survival at 2.5 µM (Escherichia coli [14])	survival at 0.5 µM (Escherichia coli [15])	Drug uptake (Escherichia coli [16]) [nmol/mg]	survival at 0.1 µM (Staphylococcus aureus [17])	survival at 0.1 µM (Staphylococcus aureus [18])	survival at 5 µM (Staphylococcus aureus [19])	Drug uptake (Staphylococcus aureus [20]) [nmol/mg]	other results
C[n+]1ccc(-c2c3nc(c(-c4cc[n+](C)cc4)c4ccc([nH]4)c(-c4cc[n+](C)cc4)c4nc(c(-c5ccc(C(=O)O)cc5)c5ccc2[nH]5)C=C4)C=C3)cc1.[I-].[I-].[I-]	-4.36	-1.32	77	1.57	11.8	0.67	-0.43	1.88	5.43	86	1.29	2.5	-1.17	-0.46	1.52	3.47	-0.28	-2.12	-2.29	7.77	survival at 0.25 µM (Escherichia coli [21]): 1.64; survival at 0.1 µM (Staphylococcus aureus [22]): 0.49; survival at 0.1 µM (Staphylococcus aureus [23]): 1.82; survival at 0.1 µM (Staphylococcus aureus [24]): 1.69%; Drug uptake (Staphylococcus aureus [25]): 3.71 nmol/mg; survival at 0.1 µM (Staphylococcus aureus [26]): 1.96; Drug uptake (Escherichia coli [27]): 2.47 nmol/mg; survival at 0.1 µM (Staphylococcus aureus [28]): 1.87; Drug uptake (Staphylococcus aureus [29]): 18 nmol/mg; Activity (Staphylococcus aureus [30]): 2.5 µM; survival at 2.5 µM (Staphylococcus aureus [31]): -2%; Drug uptake (Staphylococcus aureus [32]): 2.08 nmol/mg
O=C(O)c1ccc(-c2c3nc(c(-c4ccncc4)c4ccc([nH]4)c(-c4ccncc4)c4nc(c(-c5ccncc5)c5ccc2[nH]5)C=C4)C=C3)cc1 [PORPHIRIN]	-4.06	-2.7	94	2	143	1.49	-2.27	3.15	15	97	4.16	0.25	-2.48	1.65	1.46	35.3	-0.85	-3	-3.07	32.1	survival at 0.25 µM (Escherichia coli [21]): 1.7; survival at 0.1 µM (Staphylococcus aureus [22]): 0.22; survival at 0.1 µM (Staphylococcus aureus [23]): 0.26; survival at 0.1 µM (Staphylococcus aureus [24]): 0.46%; Drug uptake (Staphylococcus aureus [25]): 7.7 nmol/mg; survival at 0.1 µM (Staphylococcus aureus [26]): 1.83; Drug uptake (Escherichia coli [27]): 7.65 nmol/mg; survival at 0.1 µM (Staphylococcus aureus [28]): -1.7; Drug uptake (Staphylococcus aureus [29]): 342 nmol/mg; Activity (Staphylococcus aureus [30]): 1 µM; survival at 2.5 µM (Staphylococcus aureus [31]): -3.3%; Drug uptake (Staphylococcus aureus [32]): 5.5 nmol/mg
